# Test results reported in ChEMBL document CHEMBL5034012, “Procainamide-SAHA Fused Inhibitors of hHDAC6 Tackle Multidrug-Resistant Malaria Parasites” (J Med Chem, 2021).
# Active and inactive are the calls of the source. The rule behind the calls is not given here.
# Experiments:
# Plasmodium falciparum [1] = assay: Antiplasmodial activity against asynchronous asexual culture of Plasmodium falciparum NF54 assessed as parasite growth inhibition; format: functional, organism-based
# Outline: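 Asynchronous asexual NF54 cultures exposed to 7-point, 2-step serial dilutions starting at 500nM. DHA served as positive control, DMSO as negative. IC50 interpolated from three independent experiments run in triplicate.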
# HepG2 = assay: cells; format: functional, cell-based; conditions: Homo sapiens, HepG2, 72 h
# Histone deacetylase = assay: Inhibition of human HDAC using human HeLa cell nuclear extract measured after 60 mins by fluorescence assay; format: tissue-based
# [2] = Inhibition of Plasmodium falciparum NF54 HDAC using extract measured after 60 mins by fluorescence assay
# Histone deacetylase 1 = Histone deacetylase 1 (Homo sapiens, UniProt Q13547); assay: Inhibition of human recombinant HDAC1 using Tosyl-Gly-ProLys(Ac)-AMC as substrate measured after 60 mins by fluorescence assay
# Histone deacetylase 2 = Histone deacetylase 2 (Homo sapiens, UniProt Q92769); assay: Inhibition of human recombinant HDAC2 using Tosyl-Gly-ProLys(Ac)-AMC as substrate measured after 60 mins by fluorescence assay
# Histone deacetylase 3 = Histone deacetylase 3 (Homo sapiens, UniProt O15379); assay: Inhibition of human recombinant HDAC3 using Tosyl-Gly-ProLys(Ac)-AMC as substrate measured after 60 mins by fluorescence assay
# Plasmodium falciparum [3] = assay: Inhibition of trophozoite-stage Plasmodium falciparum HDAC in using nuclear extract assessed as H4K16 hyperacetylation at 10 times IC50 concentration incubated for 4 hrs by Western blot analysis; conditions: in the assay text read “total extract” for “nuclear extract”
# Outline: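 Parasites exposed 4h at 10× IC50, with CQ and 0.1% DMSO as controls. Saponin-lysed (0.15%) and extracted in Laemmli/DTT buffer; 5.10⁶ parasites loaded per lane. Blots probed with anti-H4K16Ac (1/500) and anti-H3 (1/1000). H4K16Ac band intensity normalized to H3. Three independent experiments.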
# Plasmodium falciparum [4] = assay: Antiplasmodial activity against synchronized ring stage Plasmodium falciparum 3D7 assessed as parasite reduction rate in lag phase by measuring time required to achieve maximum speed of action at 10 times IC50 concentration; format: functional
# Outline: (§1)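 3D7 culture of mostly rings exposed to drug for 6, 24, 48, 72 or 96h. Then washed, serially diluted 1/3 in fresh RBC and grown 3 weeks. Growth read by SYBR-green I. Number of wells with growth used to back-calculate viable parasites at each time point and derive growth parameters. One experiment, run in duplicate.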
# Plasmodium falciparum [5] = assay: Antiplasmodial activity against synchronized ring stage Plasmodium falciparum 3D7 assessed as parasite reduction over one cycle upto 48 hrs at 10 times IC50 concentration; format: functional; conditions: time hrs <=48; outline: as §1
# Plasmodium falciparum [6] = assay: Antiplasmodial activity against Plasmodium falciparum 3D7 assessed as time to kill initial parasite load at 10 times IC50 concentration; format: functional
# Outline: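 Parasite reduction rate assay on 3D7 cultures containing mostly rings, with DHA and pyrimethamine as references. Exposure windows of 6, 24, 48, 72 and 96h; cells then washed, serially diluted 1/3 in fresh RBC and grown 3 weeks before SYBR-green I read-out. Number of wells with growth gives viable parasites per time point, per Sanz et al. One experiment in duplicate.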
# Plasmodium falciparum [7] = assay: Antiplasmodial activity against Cambodian multidrug-resistant Plasmodium falciparum isolate incubated for 96 hrs measured by SYBR Green 1 assay; format: functional, organism-based
# Outline: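 Cambodian isolates chosen by multidrug-resistance pattern, 10 per resistance type. Ring-synchronized cultures at 2% hematocrit and 1% starting parasitemia; 11-point 2-step dilutions from 500nM; 96h incubation, then SYBR-green I read-out. Mefloquine and monodesethylamodiaquine served as positive controls. Triplicate wells, one biological replicate per isolate.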
# Plasmodium falciparum [8] = assay: Antiplasmodial activity against Plasmodium falciparum stage IIb-III gametocytes assessed as abnormal morphology by measuring rounded/swollen at highest concentration measured after 72 hrs using Geimsa staining based assay; format: functional
# Outline: (§2)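 Day-4 stage IIb-III gametocytes (asexuals removed by N-acetyl glucosamine), about 1% gametocytemia at 2% hematocrit, treated 72h at 10, 5, 1 or 0.5 µM against 0.1% DMSO. Then washed and recultured with daily medium changes. Morphology and parasitemia scored daily on Giemsa-stained thin smears.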
# Plasmodium falciparum [9] = assay: Antiplasmodial activity against Plasmodium falciparum late stage IV-V gametocytes assessed as reduction in number of exflagellation centers in at 1 to 10 uM treated for 72 hrs; format: functional, organism-based; conditions: dose 1-10 µM
# Outline: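 Synchronous gametocytes induced; asexual forms removed with N-acetyl glucosamine for 5 days. Day-9 stage IV-V gametocytes, about 1% gametocytemia at 2% hematocrit, treated 72h at 10, 5, 1 or 0.5 µM against 0.1% DMSO. Then washed and recultured with daily medium changes. […], pelleted cells mixed 1:1 with human serum. Exflagellation centers counted over ≥10 fields at 40× within one hour. Two independent experiments; one-way ANOVA.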
# Plasmodium falciparum [10] = assay: Antiplasmodial activity against ring stage Plasmodium falciparum 3D7 assessed as defective parasite division at 10 times IC50 concentration incubated for 24 hrs by transmission electron microscopy; format: functional, organism-based
# Outline: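 Harvested with Plasmagel and fixed in 4% PFA/0.1% glutaraldehyde. Gelatin-embedded; 60nm ultrathin sections. Anti-H3 (1/100) labelled with 10nm protein A-gold. Stained with methylcellulose/0.4% uranyl acetate and imaged by TEM at 120 kV.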
# Plasmodium falciparum [11] = assay: Antiplasmodial activity against Plasmodium falciparum stage IIb-III gametocytes assessed as abnormal morphology by measuring fragile like extensions at highest concentration measured after 72 hrs using Geimsa staining based assay; format: functional; outline: as §2
# Histone deacetylase 1, sequence (Q13547 whole entry): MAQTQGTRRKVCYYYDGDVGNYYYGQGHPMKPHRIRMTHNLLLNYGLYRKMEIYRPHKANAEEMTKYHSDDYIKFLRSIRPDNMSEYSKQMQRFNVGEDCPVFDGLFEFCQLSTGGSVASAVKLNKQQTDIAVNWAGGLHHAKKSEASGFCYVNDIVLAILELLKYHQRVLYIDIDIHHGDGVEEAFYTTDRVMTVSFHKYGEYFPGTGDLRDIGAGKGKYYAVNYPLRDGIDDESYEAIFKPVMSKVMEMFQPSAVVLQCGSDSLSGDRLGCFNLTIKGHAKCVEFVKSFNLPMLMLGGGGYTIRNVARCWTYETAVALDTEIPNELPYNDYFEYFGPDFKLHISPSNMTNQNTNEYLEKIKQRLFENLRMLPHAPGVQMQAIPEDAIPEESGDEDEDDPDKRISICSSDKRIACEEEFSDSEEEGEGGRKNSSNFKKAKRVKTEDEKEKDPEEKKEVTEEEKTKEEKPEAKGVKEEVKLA
# Histone deacetylase 2, sequence (Q92769 whole entry): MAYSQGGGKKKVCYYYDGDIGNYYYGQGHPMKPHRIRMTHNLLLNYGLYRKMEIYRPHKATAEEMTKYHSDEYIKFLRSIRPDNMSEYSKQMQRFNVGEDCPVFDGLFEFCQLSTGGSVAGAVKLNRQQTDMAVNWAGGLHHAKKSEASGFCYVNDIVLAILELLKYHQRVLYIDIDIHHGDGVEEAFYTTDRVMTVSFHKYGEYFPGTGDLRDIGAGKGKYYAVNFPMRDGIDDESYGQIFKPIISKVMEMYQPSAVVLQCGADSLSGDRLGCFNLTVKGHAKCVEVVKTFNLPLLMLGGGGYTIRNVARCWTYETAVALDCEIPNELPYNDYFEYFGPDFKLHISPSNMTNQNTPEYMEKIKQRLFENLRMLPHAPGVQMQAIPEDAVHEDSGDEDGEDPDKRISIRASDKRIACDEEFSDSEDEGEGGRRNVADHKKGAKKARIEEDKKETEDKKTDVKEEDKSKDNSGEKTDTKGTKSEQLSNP
# Histone deacetylase 3, sequence (O15379 whole entry): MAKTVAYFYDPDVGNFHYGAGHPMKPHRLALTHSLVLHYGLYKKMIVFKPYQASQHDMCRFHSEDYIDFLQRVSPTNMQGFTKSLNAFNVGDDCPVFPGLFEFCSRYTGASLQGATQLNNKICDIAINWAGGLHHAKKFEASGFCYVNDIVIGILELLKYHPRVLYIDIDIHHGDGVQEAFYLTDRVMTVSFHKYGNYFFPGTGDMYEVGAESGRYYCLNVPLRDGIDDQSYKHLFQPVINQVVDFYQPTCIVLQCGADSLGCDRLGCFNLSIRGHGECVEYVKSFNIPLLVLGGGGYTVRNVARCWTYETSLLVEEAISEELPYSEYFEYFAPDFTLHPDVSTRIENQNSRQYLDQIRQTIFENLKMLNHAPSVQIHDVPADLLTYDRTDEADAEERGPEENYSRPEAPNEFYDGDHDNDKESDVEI
Structure (SMILES),IC50 (Plasmodium falciparum [1]) [nM],IC50 (HepG2) [nM],IC50 (Histone deacetylase) [nM],IC50 [2] [nM],IC50 (Histone deacetylase 1) [nM],IC50 (Histone deacetylase 2) [nM],IC50 (Histone deacetylase 3) [nM],fold change (FC) (Plasmodium falciparum [3]),Time (Plasmodium falciparum [4]) [h],log(activity) (Plasmodium falciparum [5]),LT99.9 (Plasmodium falciparum [6]) [h],IC50 (Plasmodium falciparum [7]) [nM],Activity (Plasmodium falciparum [8]),Activity (Plasmodium falciparum [9]),Activity (Plasmodium falciparum [10]),Activity (Plasmodium falciparum [11])
O=C(CCCCCCC(=O)Nc1ccc(C(=O)NC2CCNCC2)cc1)NO,52,230000,140,480,150,270,110,6,6,4.22,34.3,70,<=90%,Active,Active,<=90%
CCN(CC)CCNC(=O)c1ccc(NC(=O)CCCCCCC(=O)NO)cc1,41,8400,60,380,70,80,70,6,0,3.8,40.3,76,<=90%,Active,Active,<=90%
